We go through 19 compounds from ChEMBL document CHEMBL2346499, “Small molecule modulators of Wnt/β-catenin signaling” (Bioorg Med Chem Lett, 2013).

Active and inactive are the calls of the source. The rule behind the calls is not given here.

In one test the target is Frizzled-1 (Homo sapiens) (UniProt Q9UP38). The test is described as follows: Induction of internalization of Frizzled1-GFP (unknown origin) expressed in human U2OS cells at 12.5 uM after 6 hrs by confocal microscopy.
Chain of Frizzled-1 (Homo sapiens) (Q9UP38 70-647 limits assumed): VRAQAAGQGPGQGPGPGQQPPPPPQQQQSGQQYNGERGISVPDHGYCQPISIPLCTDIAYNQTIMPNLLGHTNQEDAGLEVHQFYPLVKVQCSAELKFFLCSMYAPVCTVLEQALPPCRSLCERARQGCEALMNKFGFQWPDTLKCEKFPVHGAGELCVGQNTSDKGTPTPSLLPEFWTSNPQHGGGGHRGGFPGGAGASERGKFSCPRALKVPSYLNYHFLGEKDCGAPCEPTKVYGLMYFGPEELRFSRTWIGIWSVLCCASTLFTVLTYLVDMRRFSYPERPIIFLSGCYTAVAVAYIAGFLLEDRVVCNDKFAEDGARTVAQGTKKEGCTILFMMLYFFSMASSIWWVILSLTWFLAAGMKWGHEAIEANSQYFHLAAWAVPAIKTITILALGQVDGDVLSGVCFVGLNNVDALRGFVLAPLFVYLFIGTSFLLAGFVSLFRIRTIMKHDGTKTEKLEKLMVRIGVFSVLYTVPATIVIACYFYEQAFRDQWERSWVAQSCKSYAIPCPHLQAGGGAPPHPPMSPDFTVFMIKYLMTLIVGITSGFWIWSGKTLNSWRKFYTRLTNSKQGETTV
Conditions: not given
Format: cell-based.
With `[N-]=[N+]=Nc1ccc(NC(=O)c2cc(Cl)ccc2O)c(Cl)c1`, the outcome was Active. Regarding `O=C(Nc1cccc([N+](=O)[O-])c1)c1cc(Cl)ccc1O`, the result was inactive. For the compound `COc1cc([N+](=O)[O-])ccc1NC(=O)c1cc(Cl)ccc1O`, the outcome was Active. Same read-out and setting: to `O=C(Nc1cc(Cl)cc(Cl)c1O)c1c(O)c(Cl)cc(Cl)c1Cl` belongs “inactive”. The same measure, in the same setting: in the case of `Cc1cc(C(C#N)c2ccc(Cl)cc2)c(Cl)cc1NC(=O)c1cc(I)cc(I)c1O` (stereo not given) it was “inactive”; in that of `O=C(Nc1ccc([N+](=O)[O-])cc1Br)c1ccccc1O`, “Active”; in that of `O=C(Nc1ccc([N+](=O)[O-])cc1Cl)c1cc(Br)ccc1O`, “Active”. Take `[N-]=[N+]=NCCOCCOCCOc1cc([N+](=O)[O-])ccc1NC(=O)c1cc(Cl)ccc1O`: the result was Active. Turning to `O=C(Nc1ccc(Oc2ccc(Cl)cc2)c(Cl)c1)c1cc(I)cc(I)c1O`, the outcome was inactive.

Regarding `O=C(Nc1ccc([N+](=O)[O-])cc1Cl)c1cccc(Cl)c1`, the result was inactive. As for `O=C(Nc1ccc([N+](=O)[O-])cc1)c1cc(Br)ccc1O`, the result was Active. As for `O=C(Nc1ccc([N+](=O)[O-])cc1)c1cc(Cl)ccc1O`, the result was Active. On the same count and under the same terms, to `O=C(Nc1ccc([N+](=O)[O-])cc1Cl)c1cc(Cl)ccc1O` [NICLOSAMIDE] belongs “Active”.

Turning to `O=C(Nc1ccc(Br)cc1)c1cc(Br)cc(Br)c1O`, the outcome was inactive. Regarding `O=C(Nc1ccc([N+](=O)[O-])cc1Cl)c1ccccc1O`, the result was Active.

As to `Nc1ccc(NC(=O)c2cc(Cl)ccc2O)c(Cl)c1`, the outcome was inactive. Regarding `COc1ccc(Cl)cc1C(=O)Nc1ccc([N+](=O)[O-])cc1Cl`, the outcome was inactive. Consider `O=C(Nc1ccc(NS(=O)(=O)c2ccc(Cl)cc2)cc1Cl)c1cc(Cl)ccc1O`, for which the result was inactive. As for `O=C(Nc1ccccc1[N+](=O)[O-])c1cc(Cl)ccc1O`, the result was inactive.

Test system in another test: not listed separately
The test is described as follows: Induction of Wnt3A/beta-catenin signaling in HEK293 cells after 8 hrs by TOPflash reporter assay. The class given is cell-based. The note with it: Homo sapiens. Summed up:
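HEK293 cells carrying TOPflash reporter, treated with or without Wnt3A conditioned medium (5% as reference sample) plus compound at the indicated concentrations for 8 hrs; luciferase read as relative luciferase units; significance versus Wnt3A-only sample by t test.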
For `O=C(Nc1ccc(NS(=O)(=O)c2ccc(Cl)cc2)cc1Cl)c1cc(Cl)ccc1O`, the Activity entry is “Dose-dependent effect”.
